Paper PMC5409837 (Science translational medicine, 2017)
Where two headings read alike, the source gives them in different places.

Key:
Akt protein network = test: Human Phospho-Kinase Antibody Array in hiPSC-CMs after IGF1 or insulin; format: cell-based; details: 12 hour IGF1 or insulin treatment
hiPSC-CMs [1] = format: cell-based; details: for rescue of ponatinib toxicity (hiPSC-CM viability): co-treatment with ponatinib, 72 hours, CellTiter-Glo
Axl phosphorylation = test: Human Phospho-RTK Array in hiPSC-CMs: Axl; format: cell-based; details: 0-1 μM, 72 hours
hiPSC-CMs [2] = test system: hiPSC-CMs
hiPSC-CMs [3] = test: High-throughput hiPSC-CM contractility assessment; format: cell-based, human; details: for alterations in beating rate relative to LD50: commercially-available healthy control hiPSC-CMs, 72 hour treatment
hiPSC-CMs [4] = test: Patch clamp electrophysiology; format: cell-based, human; details: two hour treatment; for action potential duration: clinically-relevant concentrations
hiPSC-CMs [5] = test: Calcium imaging of hiPSC-CMs; format: cell-based, human; details: 2 hour treatment; for beat rate (calcium imaging) / calcium transient duration: clinically-relevant concentrations
Outline: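 hiPSC-CMs (day 30–40 post-differentiation) reseeded on Matrigel-coated chamber slides and exposed to test compound for 2 hours; compound stocks in DMSO at 10 mM. Cells loaded with 5 μM Fluo-4 AM plus 0.02% Pluronic F-127 in Tyrode's solution for 15 min at 37°C, then washed. Spontaneous Ca2+ transients recorded at 37°C by confocal single-cell line scan.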

[6] = patients, cited from earlier work
hiPSC-CMs [7] = details: for LD50: hiPSC-CMs, 72 hour TKI treatment, PrestoBlue cell viability assay
hiPSC-CFs = test: TKI cytotoxicity in hiPSC-derived cardiac fibroblasts; format: cell-based
[8] = test system: VEGFR2 and PDGFRα phosphorylation; details: hiPSC-CMs
hiPSC-ECs = test: TKI cytotoxicity in hiPSC-derived endothelial cells; format: cell-based
neuropilin 2 (NRP2) = test: Microarray gene expression in hiPSC-CMs after TKI treatment; format: cell-based, human; details: 1 μM TKI, 72 hour
hiPSCs = format: cell-based, human
[9] = test system: INSR and IGF1R phosphorylation; test: Human Phospho-RTK Array in hiPSC-CMs: INSR and IGF1R; format: cell-based; details: for INSR and IGF1R phosphorylation: 0-1 μM, 72 hours
hiPSC-CMs [10] = details: cited from earlier work
[11] = Clinical cardiotoxicity in patients; format: in vivo, human; details: sunitinib first-line, axitinib second-line treatment
VEGFC = test: RNA-sequencing of hiPSC-CMs treated with sorafenib: VEGFC; format: cell-based, human; details: 5 healthy control hiPSC-CM lines, 1 μM, 72 hours
zebrafish heart = details: cited from earlier work
[12] = quantitative and qualitative viability assays

## IGF1
Akt protein network
  phosphorylation of Akt protein network: enhanced phosphorylation of the anti-apoptotic Akt protein network
hiPSC-CMs [1]
  rescue of ponatinib toxicity (hiPSC-CM viability): cardioprotective effect
hiPSC-CMs [1]; listed as IGF
  rescue of ponatinib toxicity (hiPSC-CM viability): significantly rescued ponatinib toxicity

## COc1cc2nccc(Oc3ccc(NC(=O)C4(C(=O)Nc5ccc(F)cc5)CC4)cc3)c2cc1OC [cabozantinib]
Axl phosphorylation
  Axl phosphorylation: decreased Axl phosphorylation

## Cc1cn(-c2cc(NC(=O)c3ccc(C)c(Nc4nccc(-c5cccnc5)n4)c3)cc(C(F)(F)F)c2)cn1 [nilotinib]
hiPSC-CMs [2]; human, 72 h
  cardiac safety index: ≤ 0.10
hiPSC-CMs [3]
  alterations in beating rate relative to LD50: alterations in hiPSC-CM beating rate and other parameters at doses lower than LD50 cytotoxicity values
hiPSC-CMs [4]
  cellular beating rate (patch clamp): decreased cellular beating rate
  action potential duration: significantly prolonged action potential duration
hiPSC-CMs [5]
  beat rate (calcium imaging): decreased beat rate
  calcium transient duration: prolonged calcium transient duration
[6]
  clinical QT interval prolongation and arrhythmias: cause dangerous QT interval prolongation and arrhythmias clinically

## CNC(=O)c1cc(Oc2ccc(NC(=O)Nc3ccc(Cl)c(C(F)(F)F)c3)c(F)c2)ccn1 [regorafenib]
hiPSC-CMs [2]; value from 0-1, 0.10 = threshold for highly cardiotoxic compounds
  cardiac safety index: below 0.10
hiPSC-CMs [7]
  LD50: 7.1 µM
hiPSC-CMs [7]; [12]
  cytotoxicity in all eleven healthy control hiPSC-CM lines: highly cytotoxic
hiPSC-CFs
  relative cytotoxicity in hiPSC-CFs: the highest cytotoxicities
[8]
  VEGFR2/PDGFR inhibition at nanomolar concentrations: complete VEGFR2/PDGFR inhibition
hiPSC-ECs
  relative cytotoxicity in hiPSC-ECs: the most cytotoxic TKIs in hiPSC-ECs
Neuropilin 2 (NRP2)
  increase in expression of neuropilin 2: two-fold

## COc1cccc2c1C(=O)c1c(O)c3c(c(O)c1C2=O)C[C@@](O)(C(=O)CO)C[C@@H]3O[C@H]1C[C@H](N)[C@H](O)[C@H](C)O1 [doxorubicin]
hiPSC-CMs [2]; human, 72 h
  cardiac safety index: ≤ 0.10
hiPSC-CMs [7]
  LD50: 0.78 µM
hiPSCs
  toxicity in hiPSCs at 0.1 μM: lethal
  toxicity in undifferentiated hiPSCs: substantially enhanced in hiPSCs

## Cc1ccc(C(=O)Nc2ccc(CN3CCN(C)CC3)c(C(F)(F)F)c2)cc1C#Cc1cnc2cccnn12 [ponatinib]
[9]
  fold enhancement of INSR/IGF1R phosphorylation: two-fold
  INSR and IGF1R phosphorylation: increased INSR and IGF1R phosphorylation
hiPSC-CMs [10]
  mitochondrial stress and contraction abnormalities in hiPSC-CMs: induce mitochondrial stress and elicit contraction abnormalities in hiPSC-CMs
hiPSC-CMs [7]
  LD50: 4.3 µM
hiPSC-CMs [7]; [12]
  cytotoxicity in all eleven healthy control hiPSC-CM lines: highly cytotoxic
hiPSC-CFs
  relative cytotoxicity in hiPSC-CFs: the highest cytotoxicities
[8]
  VEGFR2/PDGFR inhibition at nanomolar concentrations: complete VEGFR2/PDGFR inhibition
hiPSC-ECs
  relative cytotoxicity in hiPSC-ECs: the most cytotoxic TKIs in hiPSC-ECs
Neuropilin 2 (NRP2)
  increase in expression of neuropilin 2: two-fold

## insulin
Akt protein network
  phosphorylation of Akt protein network: enhanced phosphorylation of the anti-apoptotic Akt protein network
hiPSC-CMs [1]; co-treatment with doxorubicin
  rescue of doxorubicin cytotoxicity in hiPSC-CMs: rescued hiPSC-CMs from doxorubicin cytotoxicity

## CCN(CC)CCNC(=O)c1c(C)[nH]c(/C=C2\C(=O)Nc3ccc(F)cc32)c1C [sunitinib]
[11]
  clinical cardiotoxicity in the two kidney cancer patients: no significant clinical cardiotoxicity
hiPSC-CMs [7]
  difference in cytotoxicity between TKI-receiving patient hiPSC-CMs and healthy control hiPSC-CM lines: did not observe a significant difference in cytotoxicity

## COc1cc2c(Nc3ccc(Br)cc3F)ncnc2cc1OCC1CCN(C)CC1 [vandetanib]
hiPSC-CMs [3]
  alterations in beating rate relative to LD50: alterations in hiPSC-CM beating rate and other parameters at doses lower than LD50 cytotoxicity values
hiPSC-CMs [4]
  cellular beating rate (patch clamp): decreased cellular beating rate
  action potential duration: significantly prolonged action potential duration
hiPSC-CMs [5]
  beat rate (calcium imaging): decreased beat rate
  calcium transient duration: prolonged calcium transient duration
[6]
  clinical QT interval prolongation and arrhythmias: cause dangerous QT interval prolongation and arrhythmias clinically

## Cc1ccc(NC(=O)c2ccc(CN3CCN(C)CC3)cc2)cc1Nc1nccc(-c2cccnc2)n1 [imatinib]
hiPSC-CMs [5]
  calcium imaging parameters (transient amplitude, transient duration, beating rate): did not significantly alter parameters such as calcium transient amplitude, transient duration, or beating rate

## C#Cc1cccc(Nc2ncnc3cc(OCCOC)c(OCCOC)cc23)c1 [erlotinib]
hiPSC-CMs [7]
  LD50: 87.60 µM

## CNC(=O)c1ccccc1Sc1ccc2c(/C=C/c3ccccn3)n[nH]c2c1 [axitinib]
[9]
  fold enhancement of INSR/IGF1R phosphorylation: two-fold
  INSR and IGF1R phosphorylation: increased INSR and IGF1R phosphorylation
hiPSC-CMs [3]; clinically-relevant concentrations
  contraction irregularities: Neither DMSO nor axitinib elicited contraction irregularities
[11]
  clinical cardiotoxicity in the two kidney cancer patients: no significant clinical cardiotoxicity
hiPSC-CMs [4]
  action potential duration: did not alter action potential duration
hiPSC-CMs [5]
  calcium imaging parameters (transient amplitude, transient duration, beating rate): did not significantly alter parameters such as calcium transient amplitude, transient duration, or beating rate
hiPSC-CMs [7]
  difference in cytotoxicity between TKI-receiving patient hiPSC-CMs and healthy control hiPSC-CM lines: did not observe a significant difference in cytotoxicity
  relative cytotoxicity among TKIs in hiPSC-CMs: the least cytotoxic TKI in hiPSC-CMs
hiPSCs
  toxicity in undifferentiated hiPSCs: extremely toxic to hiPSCs
[8]; 0-1 μM, 72 hours, sub-cytotoxic concentrations
  VEGFR2 and PDGFRα phosphorylation: the strongest dual-inhibition

## CNC(=O)c1cc(Oc2ccc(NC(=O)Nc3ccc(Cl)c(C(F)(F)F)c3)cc2)ccn1 [sorafenib]
VEGFC
  VEGFC expression: increased expression
[6]; ref Table S2, 20
  clinical cardiotoxicity: causes ventricular dysfunction and heart failure clinically
Zebrafish heart
  cardiotoxicity in zebrafish heart: induces cardiomyocyte death and contractility defects in the zebrafish heart
hiPSC-CMs [7]
  cytotoxicity in all eleven healthy control hiPSC-CM lines: highly cytotoxic
  LD50: 3.4 µM
Neuropilin 2 (NRP2)
  increase in expression of neuropilin 2: two-fold
